Values after ≈ are worked out from the molar mass of the structure shown.
How the values were obtained:
[1] = molecular target: Carbonic anhydrase 4 (Homo sapiens, UniProt P22748); assay: Inhibition of recombinant human CA4 expressed in Escherichia coli assessed as reduction in CO2 hydration by stopped flow assay
How it was run: (§1)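 Stopped-flow assay following the CA-catalysed hydration of CO2 (the physiological reaction); Ki values from three determinations, errors within ±5% of the reported value.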

[2] = test system: Staphylococcus aureus; assay: Antibacterial activity against Staphylococcus aureus ATCC 43300; assay type: functional
[3] = molecular target: Carbonic anhydrase 2 (Homo sapiens, UniProt P00918); assay: Inhibition of recombinant human CA2 expressed in Escherichia coli assessed as reduction in CO2 hydration by stopped flow assay; how it was run: as §1
[4] = test system: Pseudomonas aeruginosa; assay: Antibacterial activity against Pseudomonas aeruginosa ATCC 27853 at 20 uM relative to control; assay type: functional
How it was run: (§2)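 Screened by CO-ADD at a single concentration of 20 µM; growth inhibition above 50% at this concentration was classed as a hit. Strains and sources are given in Supplementary Information.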

[5] = test system: Klebsiella pneumoniae; assay: Antibacterial activity against Klebsiella pneumoniae ATCC 700603 at 20 uM relative to control; assay type: functional; how it was run: as §2
[6] = Cytotoxicity against HEK293 cells; assay type: cell-based; settings: human
[7] = molecular target: Carbonic anhydrase 9 (Homo sapiens, UniProt Q16790); assay: Inhibition of recombinant human CA9 expressed in Escherichia coli assessed as reduction in CO2 hydration by stopped flow assay; how it was run: as §1
[8] = molecular target: Carbonic anhydrase 1 (Homo sapiens, UniProt P00915); assay: Inhibition of recombinant human CA1 expressed in Escherichia coli assessed as reduction in CO2 hydration by stopped flow assay; how it was run: as §1
[9] = test system: Cryptococcus neoformans; assay: Antifungal activity against Cryptococcus neoformans var. grubii H99 ATCC 208821 at 20 uM by resazurin dye based assay relative to control; assay type: functional; how it was run: as §2
[10] = test system: Candida albicans; assay: Antifungal activity against Candida albicans ATCC 90028 at 20 uM by resazurin dye based assay relative to control; assay type: functional; how it was run: as §2
[11] = test system: Acinetobacter baumannii; assay: Antibacterial activity against Acinetobacter baumannii ATCC 19606 at 20 uM relative to control; assay type: functional, ATCC 19606 = CIP 70.34 = JCM 6841; how it was run: as §2
[12] = test system: Escherichia coli; assay: Antibacterial activity against Escherichia coli ATCC 25922; assay type: functional
[13] = test system: Escherichia coli; assay: Antibacterial activity against Escherichia coli ATCC 25922 at 20 uM relative to control; assay type: functional; how it was run: as §2
[14] = test system: Staphylococcus aureus; assay: Antibacterial activity against Staphylococcus aureus ATCC 43300 at 20 uM relative to control; assay type: functional; how it was run: as §2

Sequence of Carbonic anhydrase 1 (P00915 whole entry): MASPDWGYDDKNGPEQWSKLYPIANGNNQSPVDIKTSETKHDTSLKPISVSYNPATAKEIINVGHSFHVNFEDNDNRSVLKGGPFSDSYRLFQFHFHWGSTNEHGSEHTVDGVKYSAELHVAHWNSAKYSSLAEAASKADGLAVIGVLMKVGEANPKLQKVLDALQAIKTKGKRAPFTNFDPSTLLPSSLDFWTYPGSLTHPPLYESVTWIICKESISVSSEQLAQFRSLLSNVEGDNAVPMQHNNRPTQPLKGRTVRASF
Sequence of Carbonic anhydrase 4 (P22748 whole entry): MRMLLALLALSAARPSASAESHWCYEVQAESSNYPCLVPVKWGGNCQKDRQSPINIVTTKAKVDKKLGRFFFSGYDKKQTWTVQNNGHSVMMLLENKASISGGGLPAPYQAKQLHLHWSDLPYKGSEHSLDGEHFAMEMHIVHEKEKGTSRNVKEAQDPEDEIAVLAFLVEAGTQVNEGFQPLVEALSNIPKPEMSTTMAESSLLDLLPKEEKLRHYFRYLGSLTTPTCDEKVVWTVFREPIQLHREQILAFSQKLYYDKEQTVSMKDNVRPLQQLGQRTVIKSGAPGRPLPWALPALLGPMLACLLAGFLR

| Ki [1] | MIC [2] | Ki [3] | Ki [7] | Ki [8] | MIC [12] | Structure (SMILES) | Activity [4] | Activity [5] | CC50 [6] | Activity [9] | Activity [10] | Activity [11] | Activity [13] | Activity [14] |
| --- | --- | --- | --- | --- | --- | --- | --- | --- | --- | --- | --- | --- | --- | --- |
| 234 nM | > 20 µM | 65.2 nM | 143 nM | 167 nM | 5 µM (≈ 1.9 µg/mL) | Nc1nc(Cl)nc2c1ncn2[C@@H]1O[C@H](COS(N)(=O)=O)[C@@H](O)[C@H]1O | <=50% | <=50% | < 150 nM | <=50% | <=50% | <=50% | >50% | <=50% |
| 4450 nM | 10 µM (≈ 3.46 µg/mL) | 3410 nM | 3100 nM | 6350 nM | > 20 µM | Nc1ncnc2c1ncn2[C@@H]1O[C@H](COS(N)(=O)=O)[C@@H](O)[C@H]1O | <=50% | <=50% | 800 nM | <=50% | <=50% | <=50% | <=50% | >50% |

From ChEMBL document CHEMBL4229396, “Synthesis, structure and bioactivity of primary sulfamate-containing natural products” (Bioorg Med Chem Lett, 2018)
